From ChEMBL document CHEMBL1151781, “Selectivity of inhibitors of endocannabinoid biosynthesis evaluated by activity-based protein profiling” (Bioorg Med Chem Lett, 2008)
Active and inactive are the calls of the source. The calls are words filed in the database; no cut-off is given here.

How the values were obtained:
[1] = target: Monoglyceride lipase (Mus musculus) (UniProt O35678); test: Inhibition of MAGL in mouse brain at 0.01 to 100 uM treated for 30 mins by SDS-PAGE using rhodamine-tagged FP probe; assay type: tissue-based
Outline: (§1)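 Mouse brain membrane proteome preincubated with inhibitor across 0.01-100 μM for 30 min. A rhodamine-tagged fluorophosphonate probe (FP-Rh) was then added for 60 min. Samples were resolved by SDS-PAGE, and probe labeling of each hydrolase band was read by in-gel fluorescence scanning.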

[2] = target: T1, Fatty-acid amide hydrolase 1 (Mus musculus) (UniProt O08914); test: Inhibition of FAAH in mouse brain at 0.01 to 100 uM treated for 30 mins by SDS-PAGE using rhodamine-tagged FP probe; assay type: tissue-based; outline: as §1
T1 sequence (whole entry): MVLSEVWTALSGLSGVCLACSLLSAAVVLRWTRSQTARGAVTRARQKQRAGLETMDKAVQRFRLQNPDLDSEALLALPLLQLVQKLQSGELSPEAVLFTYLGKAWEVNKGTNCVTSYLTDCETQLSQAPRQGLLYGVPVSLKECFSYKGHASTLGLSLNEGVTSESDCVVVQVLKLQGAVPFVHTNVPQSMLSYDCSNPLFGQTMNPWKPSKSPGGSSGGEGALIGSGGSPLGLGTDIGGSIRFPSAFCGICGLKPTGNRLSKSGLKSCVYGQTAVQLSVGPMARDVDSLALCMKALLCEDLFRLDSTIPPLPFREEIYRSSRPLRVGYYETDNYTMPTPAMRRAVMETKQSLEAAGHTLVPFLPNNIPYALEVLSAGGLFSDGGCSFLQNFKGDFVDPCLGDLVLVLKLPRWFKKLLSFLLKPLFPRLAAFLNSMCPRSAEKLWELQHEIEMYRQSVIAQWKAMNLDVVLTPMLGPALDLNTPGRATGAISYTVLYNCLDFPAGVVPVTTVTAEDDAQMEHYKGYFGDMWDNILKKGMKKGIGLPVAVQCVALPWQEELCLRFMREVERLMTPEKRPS

[3] = target: T2, Diacylglycerol lipase-beta (Mus musculus) (UniProt Q91WC9); test: Inhibition of DAGLbeta in mouse brain assessed as >15 average spectral count at 5 uM treated for 30 mins by ABPP-MudPIT assay; assay type: tissue-based
T2 sequence (whole entry): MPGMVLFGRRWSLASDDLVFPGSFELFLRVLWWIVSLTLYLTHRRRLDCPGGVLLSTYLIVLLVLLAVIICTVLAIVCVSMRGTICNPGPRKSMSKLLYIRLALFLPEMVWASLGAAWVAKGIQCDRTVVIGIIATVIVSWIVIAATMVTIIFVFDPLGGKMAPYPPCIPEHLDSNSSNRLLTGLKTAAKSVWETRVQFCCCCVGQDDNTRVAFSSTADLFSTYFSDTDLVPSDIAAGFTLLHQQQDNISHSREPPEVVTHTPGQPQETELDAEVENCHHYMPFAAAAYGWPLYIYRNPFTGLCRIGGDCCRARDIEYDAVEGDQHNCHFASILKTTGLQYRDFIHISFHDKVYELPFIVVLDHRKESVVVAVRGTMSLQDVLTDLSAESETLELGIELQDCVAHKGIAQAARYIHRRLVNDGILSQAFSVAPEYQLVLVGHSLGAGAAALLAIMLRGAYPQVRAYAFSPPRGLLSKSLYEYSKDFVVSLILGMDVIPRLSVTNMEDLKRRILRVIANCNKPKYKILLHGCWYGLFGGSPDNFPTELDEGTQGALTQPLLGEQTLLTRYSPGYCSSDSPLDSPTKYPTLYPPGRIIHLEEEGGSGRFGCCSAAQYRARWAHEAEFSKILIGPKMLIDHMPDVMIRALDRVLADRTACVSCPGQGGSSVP

[4] = target: Monoacylglycerol lipase ABHD6 (Mus musculus) (UniProt Q8R2Y0); test: Inhibition of ABHD6 in mouse brain at 0.01 to 100 uM treated for 30 mins by SDS-PAGE using rhodamine-tagged FP probe; assay type: tissue-based; outline: as §1
[5] = target: T3, Neutral cholesterol ester hydrolase 1 (Mus musculus) (UniProt Q8BLF1); test: Inhibition of KIAA1363 in mouse brain at 0.01 to 100 uM treated for 30 mins by SDS-PAGE using rhodamine-tagged FP probe; assay type: tissue-based; outline: as §1
T3 sequence (whole entry): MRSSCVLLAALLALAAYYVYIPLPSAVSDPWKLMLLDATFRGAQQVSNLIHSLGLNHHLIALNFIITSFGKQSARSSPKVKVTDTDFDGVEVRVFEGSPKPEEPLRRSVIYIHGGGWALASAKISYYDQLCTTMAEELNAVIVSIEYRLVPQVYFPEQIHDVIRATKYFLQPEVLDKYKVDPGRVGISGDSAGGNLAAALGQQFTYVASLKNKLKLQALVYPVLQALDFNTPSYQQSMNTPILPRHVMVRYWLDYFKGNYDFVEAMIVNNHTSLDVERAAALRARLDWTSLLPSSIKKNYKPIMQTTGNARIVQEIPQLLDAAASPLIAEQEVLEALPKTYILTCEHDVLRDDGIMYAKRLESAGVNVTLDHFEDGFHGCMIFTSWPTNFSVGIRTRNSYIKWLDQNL

[6] = target: Phosphatidylserine lipase ABHD16A (Homo sapiens, UniProt O95870); test: Inhibition of recombinant BAT5 transfected in HEK293T cells by SDS-PAGE using rhodamine-tagged FP probe; assay type: cell-based, HEK-293T
Outline: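 HEK293T cells were transfected with cDNA for the target hydrolase. The transfected proteome was treated with inhibitor across 0.01-100 μM, then labeled with rhodamine-tagged fluorophosphonate probe (FP-Rh). Loss of probe labeling was read to give IC50. Values are means ± standard errors of three independent experiments.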

[7] = target: T4, Phosphatidylserine lipase ABHD16A (Mus musculus) (UniProt Q9Z1Q2); test: Inhibition of BAT5 in mouse brain at 0.01 to 100 uM treated for 30 mins by SDS-PAGE using rhodamine-tagged FP probe; assay type: tissue-based; outline: as §1
T4 sequence (whole entry): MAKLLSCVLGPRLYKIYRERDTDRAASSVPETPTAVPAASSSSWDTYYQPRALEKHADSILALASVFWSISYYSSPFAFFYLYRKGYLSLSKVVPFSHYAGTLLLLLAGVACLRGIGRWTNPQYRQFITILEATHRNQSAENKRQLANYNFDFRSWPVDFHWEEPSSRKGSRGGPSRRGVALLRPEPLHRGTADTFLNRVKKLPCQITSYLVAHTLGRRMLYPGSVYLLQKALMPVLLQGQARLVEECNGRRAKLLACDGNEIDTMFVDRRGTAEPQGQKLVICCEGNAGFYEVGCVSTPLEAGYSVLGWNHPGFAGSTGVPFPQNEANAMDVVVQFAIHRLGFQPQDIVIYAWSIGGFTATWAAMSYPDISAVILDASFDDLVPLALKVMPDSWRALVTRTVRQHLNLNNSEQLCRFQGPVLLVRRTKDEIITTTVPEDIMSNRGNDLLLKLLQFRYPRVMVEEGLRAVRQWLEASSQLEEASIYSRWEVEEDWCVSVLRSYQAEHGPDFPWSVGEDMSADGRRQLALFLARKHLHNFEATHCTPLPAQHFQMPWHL

[8] = target: Diacylglycerol lipase-alpha (Homo sapiens) (UniProt Q9Y4D2); test: Inhibition of recombinant DAGLalpha overexpressed in african green monkey COS7 cells assessed as accumulation of 2-arachidonoylglycerol […]; assay type: cell-based; details: COS-7
Diacylglycerol lipase-alpha (Homo sapiens), sequence (Q9Y4D2 whole entry): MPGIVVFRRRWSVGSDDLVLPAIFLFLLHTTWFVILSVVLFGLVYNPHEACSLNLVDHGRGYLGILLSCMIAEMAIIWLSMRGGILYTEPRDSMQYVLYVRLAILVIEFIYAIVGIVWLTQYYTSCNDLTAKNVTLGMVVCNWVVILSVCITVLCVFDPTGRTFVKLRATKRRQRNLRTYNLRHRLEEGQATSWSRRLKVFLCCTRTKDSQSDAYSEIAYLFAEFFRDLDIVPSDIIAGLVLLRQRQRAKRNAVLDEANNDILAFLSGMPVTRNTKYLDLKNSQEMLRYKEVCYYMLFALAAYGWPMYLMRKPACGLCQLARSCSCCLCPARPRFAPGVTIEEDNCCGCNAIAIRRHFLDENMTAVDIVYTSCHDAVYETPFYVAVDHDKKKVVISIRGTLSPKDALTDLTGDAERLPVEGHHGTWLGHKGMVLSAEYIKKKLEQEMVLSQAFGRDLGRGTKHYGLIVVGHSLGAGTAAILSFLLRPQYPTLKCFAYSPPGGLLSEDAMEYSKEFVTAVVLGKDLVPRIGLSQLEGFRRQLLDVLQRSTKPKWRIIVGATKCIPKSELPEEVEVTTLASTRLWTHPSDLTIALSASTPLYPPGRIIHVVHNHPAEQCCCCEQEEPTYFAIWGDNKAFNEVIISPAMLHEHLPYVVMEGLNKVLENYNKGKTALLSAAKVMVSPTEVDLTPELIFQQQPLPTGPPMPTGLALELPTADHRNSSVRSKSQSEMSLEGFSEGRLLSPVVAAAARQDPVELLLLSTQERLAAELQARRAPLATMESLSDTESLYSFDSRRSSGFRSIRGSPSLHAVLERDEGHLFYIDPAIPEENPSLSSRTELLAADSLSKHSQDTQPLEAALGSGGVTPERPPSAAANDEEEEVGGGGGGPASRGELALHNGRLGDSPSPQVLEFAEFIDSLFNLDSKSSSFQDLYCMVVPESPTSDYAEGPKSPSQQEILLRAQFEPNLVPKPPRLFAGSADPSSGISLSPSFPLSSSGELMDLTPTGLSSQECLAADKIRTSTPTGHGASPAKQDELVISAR

Phosphatidylserine lipase ABHD16A, sequence (O95870 whole entry): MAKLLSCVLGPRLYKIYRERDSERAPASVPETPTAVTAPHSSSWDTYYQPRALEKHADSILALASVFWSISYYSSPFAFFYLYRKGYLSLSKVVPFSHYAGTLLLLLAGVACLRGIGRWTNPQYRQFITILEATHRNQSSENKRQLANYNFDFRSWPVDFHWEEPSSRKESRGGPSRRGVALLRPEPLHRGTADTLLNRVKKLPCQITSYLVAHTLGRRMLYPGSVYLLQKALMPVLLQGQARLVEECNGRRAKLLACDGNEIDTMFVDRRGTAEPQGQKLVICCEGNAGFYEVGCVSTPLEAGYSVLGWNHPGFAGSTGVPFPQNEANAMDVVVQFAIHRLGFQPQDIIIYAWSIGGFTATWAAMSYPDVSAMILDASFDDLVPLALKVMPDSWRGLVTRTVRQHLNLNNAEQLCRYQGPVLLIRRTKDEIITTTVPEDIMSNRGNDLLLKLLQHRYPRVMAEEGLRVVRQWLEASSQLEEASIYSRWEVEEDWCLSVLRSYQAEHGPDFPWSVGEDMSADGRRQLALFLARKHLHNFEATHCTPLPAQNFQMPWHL
Monoacylglycerol lipase ABHD6 (Mus musculus), sequence (Q8R2Y0 whole entry): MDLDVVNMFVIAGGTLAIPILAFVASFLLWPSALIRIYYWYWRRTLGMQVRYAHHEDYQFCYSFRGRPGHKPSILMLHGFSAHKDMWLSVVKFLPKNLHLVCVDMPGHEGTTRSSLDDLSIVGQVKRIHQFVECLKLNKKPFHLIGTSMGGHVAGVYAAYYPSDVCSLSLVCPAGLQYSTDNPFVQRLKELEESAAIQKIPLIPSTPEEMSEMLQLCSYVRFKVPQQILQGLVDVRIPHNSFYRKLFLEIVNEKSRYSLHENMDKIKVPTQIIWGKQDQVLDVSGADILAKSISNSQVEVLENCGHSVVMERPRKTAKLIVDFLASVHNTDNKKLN
Monoglyceride lipase (Mus musculus), sequence (O35678 whole entry): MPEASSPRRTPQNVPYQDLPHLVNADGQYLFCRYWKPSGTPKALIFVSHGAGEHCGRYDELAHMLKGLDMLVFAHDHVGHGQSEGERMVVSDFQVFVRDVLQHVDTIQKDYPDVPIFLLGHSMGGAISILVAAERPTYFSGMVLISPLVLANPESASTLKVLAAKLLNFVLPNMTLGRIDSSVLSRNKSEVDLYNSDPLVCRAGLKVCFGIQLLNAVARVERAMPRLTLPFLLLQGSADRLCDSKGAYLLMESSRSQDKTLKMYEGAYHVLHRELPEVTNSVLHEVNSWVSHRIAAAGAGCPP

Structure (SMILES)	Activity [1]	Activity [2]	Activity [3]	Activity [4]	Activity [5]	IC50 [6] [µM]	Activity [7]	Activity [8]
O=C(NCCCCCCNC(=O)ON=C1CCCCC1)ON=C1CCCCC1	Active	Active	inactive	Active	Active	23	Active	Active
CCCCCCCCCCC[C@@H](C[C@@H]1OC(=O)[C@H]1CCCCCC)OC(=O)[C@H](CC(C)C)NC=O [ORLISTAT]	Active	Active	inactive	Active	Active	0.03	Active	Active
